From ChEMBL document CHEMBL1124780, “Phenyl selenones: alkyl transfer by selenium-carbon bond cleavage” (J Med Chem, 1990)

Legend:
L1210 = assay: In vitro growth inhibition against L1210 murine leukemia cells; assay type: functional, cell-based; conditions: Mus musculus
Summary of the method: (§1)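 Cells were exposed to drug in vitro for 48 h (L1210 murine leukemia; CCRF-CEM human lymphoblast). The value is the drug concentration giving 50% growth inhibition.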

[1] = Half-life after NBP alkylation; assay type: ADME
Summary of the method: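 NBP alkylation at 37 °C in aqueous acetone (52.2:47.8, v/v) with 40.6 mM NBP (pseudo-first-order excess), 17.4 mM Tris-HCl pH 7.4, and 0.087 or 0.174 mM alkylating agent. First-order rate constants were taken from plots of log(percent remaining alkylating species) vs time. Adduct was read at 560 nm after triethylamine alkalization.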

[2] = Pseudo first order rate constant of NBP alkylation was determined at 37 degree Centigrade; assay type: ADME
Summary of the method: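 Alkylating agent (0.087 or 0.174 mM) reacted at 37 °C with 4-(4-nitrobenzyl)pyridine (40.6 mM, pseudo-first-order excess). Medium was aqueous acetone (52.2:47.8 v/v) with 17.4 mM Tris-HCl, pH 7.4. k' was taken from plots of log(% remaining alkylating species) vs time.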

CCRF-CEM [3] = assay: In vitro growth inhibition against CCRF-CEM human lymphoblast cells; assay type: functional, cell-based; summary of the method: as §1
NCI-H460 = assay: In vitro cytotoxicity was determined against H460 human non-small cell lung carcinoma cell line using NCI screen; assay type: functional, cell-based
IGROV-1 = assay: In vitro cytotoxicity was determined against IGROVI human ovarian cell line using NCI screen; assay type: functional, cell-based
SN12C [4] = assay: (§2) In vitro cytotoxicity was determined against SN12 KI human renal tumor cell line using NCI screen; assay type: functional, cell-based
SN12C [5] = assay: as §2; assay type: functional, cell-based; remark: listed apart in the source
SNB-19 = assay: In vitro cytotoxicity was determined against SNB19 human CNS tumor cell line using NCI screen; assay type: functional, cell-based
A498 = assay: In vitro cytotoxicity was determined against A 498 human renal tumor cell line using NCI screen; assay type: functional, cell-based
COLO 320 [6] = assay: In vitro cytotoxicity was determined against COLO 320 human colon tumor cell line using BACTEC screen; assay type: functional, cell-based
LOX IMVI = assay: In vitro cytotoxicity was determined against LOX human melanoma cell line using NCI screen; assay type: functional, cell-based
SNB-78 = assay: In vitro cytotoxicity was determined against SNB78 human CNS tumor cell line using NCI screen; assay type: functional, cell-based
UACC-257 = assay: In vitro cytotoxicity was determined against UACC-257 human melanoma cell line using NCI screen; assay type: functional, cell-based
SK-OV-3 = assay: In vitro cytotoxicity was determined against SKOV-3 human ovarian cell line using NCI screen; assay type: functional, cell-based
HOP-19 = assay: In vitro cytotoxicity was determined against HOP-19 human non-small cell lung carcinoma cell line using NCI screen; assay type: functional, cell-based
KM-20L2 = assay: In vitro cytotoxicity was determined against KM20L2 human colon tumor cell line using NCI screen; assay type: functional, cell-based
HT-29 = assay: In vitro cytotoxicity was determined against HT-29 human colon tumor cell line using BACTEC screen; assay type: functional, cell-based
M19-MEL = assay: In vitro cytotoxicity was determined against M19-MEL human melanoma cell line using NCI screen; assay type: functional, cell-based
OM-1 = assay: In vitro cytotoxicity was determined against OM-1 human colon tumor cell line using BACTEC screen; assay type: functional, cell-based
SK-MES-1 = assay: In vitro cytotoxicity was determined against SKMES human non-small cell lung carcinoma cell line using BACTEC screen; assay type: functional, cell-based
HCC 2998 = assay: In vitro cytotoxicity was determined against HCC 2998 human colon tumor cell line using NCI screen; assay type: functional, cell-based
CCRF-CEM [7] = assay: In vitro cytotoxicity was determined against CCRF-CEM human leukemia cell line using NCI screen; assay type: functional, cell-based
MOLT-4 = assay: In vitro cytotoxicity was determined against MOLT-4 human leukemia cell line using NCI screen; assay type: functional, cell-based
SK-MEL-5 = assay: In vitro cytotoxicity was determined against SK-MEL-5 human melanoma cell line using NCI screen; assay type: functional, cell-based
SF-539 = assay: In vitro cytotoxicity was determined against SF-539 human CNS tumor cell line using NCI screen; assay type: functional, cell-based
CCRF-SB = assay: In vitro cytotoxicity was determined against CCRF-SB human leukemia cell line using NCI screen; assay type: functional, cell-based
COLO 320 [8] = assay: In vitro cytotoxicity was determined against COLO 320 DM human colon tumor cell line using NCI screen; assay type: functional, cell-based
SF-295 = assay: In vitro cytotoxicity was determined against SF-295, U251, SNB19 human CNS tumor cell line using NCI screen; assay type: functional, cell-based
HOP-62 = assay: In vitro cytotoxicity was determined against HOP-62 human non-small cell lung carcinoma cell line using NCI screen; assay type: functional, cell-based
MCF7 = assay: In vitro cytotoxicity was determined against MCF-7M human breast tumor cell line using BACTEC screen; assay type: functional, cell-based
Malme-3M = assay: In vitro cytotoxicity was determined against MALME-3M human melanoma cell line using NCI screen; assay type: functional, cell-based
KM12 = assay: In vitro cytotoxicity was determined against KM12 human colon tumor cell line using NCI screen; assay type: functional, cell-based
A2780 = assay: In vitro cytotoxicity was determined against A2780 human ovarian cell line using NCI screen; assay type: functional, cell-based
Homo sapiens [9] = species on record: Homo sapiens; assay: In vitro cytotoxicity was determined against SKLU human non-small cell lung carcinoma cell line using BACTEC screen; assay type: functional
U-251 = assay: In vitro cytotoxicity was determined against U251 human CNS tumor cell line using NCI screen; assay type: functional, cell-based
SK-MEL-2 = assay: In vitro cytotoxicity was determined against SK-MEL-2 human melanoma cell line using NCI screen; assay type: functional, cell-based
TE-671 = assay: In vitro cytotoxicity was determined against TE671 human CNS tumor cell line using NCI screen; assay type: functional, cell-based
SK-MEL-28 = assay: In vitro cytotoxicity was determined against SK-MEL-28 human melanoma cell line using NCI screen; assay type: functional, cell-based
SF-268 = assay: In vitro cytotoxicity was determined against SF-268 human CNS tumor cell line using NCI screen; assay type: functional, cell-based
HCT-15 = assay: In vitro cytotoxicity was determined against HCT-15 human colon tumor cell line using NCI screen; assay type: functional, cell-based
UACC-62 = assay: In vitro cytotoxicity was determined against UACC-62 human melanoma cell line using NCI screen; assay type: functional, cell-based
Homo sapiens [10] = species on record: Homo sapiens; assay: In vitro cytotoxicity was determined against CALU 3 human non-small cell lung carcinoma cell line using BACTEC screen; assay type: functional
K562 = assay: In vitro cytotoxicity was determined against K-562 human leukemia cell line using NCI screen; assay type: functional, cell-based
NCI-H23 = assay: In vitro cytotoxicity was determined against H23 human non-small cell lung carcinoma cell line using NCI screen; assay type: functional, cell-based
HOP-18 = assay: In vitro cytotoxicity was determined against HOP-18 human non-small cell lung carcinoma cell line using NCI screen; assay type: functional, cell-based
COLO 205 = assay: In vitro cytotoxicity was determined against COLO-205 human colon tumor cell line using NCI screen; assay type: functional, cell-based
Hs-578T = assay: In vitro cytotoxicity was determined against Hs 578.T human breast tumor cell line using BACTEC screen; assay type: functional, cell-based
UO-31 = assay: In vitro cytotoxicity was determined against UO-31 human renal tumor cell line using NCI screen; assay type: functional, cell-based
HCT-116 = assay: In vitro cytotoxicity was determined against COLO 320 DM,HCT-15, COLO-205, HCT116 HCC 2998, KM20L2, KM12 human colon tumor cell line using NCI screen; assay type: functional, cell-based
RPMI-8226 = assay: In vitro cytotoxicity was determined against RPMI 8226 human leukemia cell line using NCI screen; assay type: functional, cell-based
OVCAR-5 = assay: In vitro cytotoxicity was determined against OVCAR5 human ovarian cell line using NCI screen; assay type: functional, cell-based

## O=S(=O)(CCCl)c1ccccc1
L1210
  IC50: 2.3 µM
[1]
  half-life: > 96 h
[2]
  k': < 0.00012 min⁻¹
CCRF-CEM [3]
  IC50: 2.25 µM

## ClCC[Se]CCCl
[1]
  half-life: 0.004 h

## CC[Se](=O)(=O)c1ccccc1
L1210
  IC50: 5 µM
[1]
  half-life: 4.67 h
[2]
  k': 0.00248 min⁻¹
CCRF-CEM [3]
  IC50: 10 µM

## CS(=O)(=O)CS(=O)(=O)OCCCl
L1210
  IC50: 3 µM
[1]
  half-life: 9.4 h
[2]
  k': 0.00123 min⁻¹

## COc1ccc([Se](=O)(=O)CCCl)cc1
L1210
  IC50: 0.36 µM
[1]
  half-life: 9.25 h
[2]
  k': 0.00125 min⁻¹
CCRF-CEM [3]
  IC50: 0.14 µM

## O=[Se](=O)(CCCl)c1ccccc1
NCI-H460
  IC50: 4.3 µM
IGROV-1
  IC50: 7.8 µM
SN12C [4]
  IC50: 4.6 µM
SN12C [5]
  IC50: 4.6 µM
SNB-19
  IC50: 6 µM
A498
  IC50: 4.6 µM
COLO 320 [6]
  IC50: 1.2 µM
LOX IMVI
  IC50: 3.7 µM
SNB-78
  IC50: 6 µM
UACC-257
  IC50: 3.7 µM
SK-OV-3
  IC50: 7.8 µM
HOP-19
  IC50: 4.3 µM
L1210
  IC50: 0.55 µM
KM-20L2
  IC50: 2.3 µM
HT-29
  IC50: 1.9 µM
M19-MEL
  IC50: 3.7 µM
OM-1
  IC50: > 4 µM
[1]
  half-life: 8.37 h
SK-MES-1
  IC50: 0.15 µM
HCC 2998
  IC50: 2.3 µM
CCRF-CEM [7]
  IC50: 0.45 µM
MOLT-4
  IC50: 0.45 µM
SK-MEL-5
  IC50: 3.7 µM
SF-539
  IC50: 6 µM
CCRF-SB
  IC50: 0.45 µM
COLO 320 [8]
  IC50: 2.3 µM
SF-295
  IC50: 6 µM
HOP-62
  IC50: 4.3 µM
MCF7
  IC50: > 4 µM
Malme-3M
  IC50: 3.7 µM
KM12
  IC50: 2.3 µM
A2780
  IC50: 7.8 µM
Homo sapiens [9]
  IC50: 0.06 µM
[2]
  k': 0.00138 min⁻¹
U-251
  IC50: 6 µM
SK-MEL-2
  IC50: 3.7 µM
TE-671
  IC50: 6 µM
SK-MEL-28
  IC50: 3.7 µM
SF-268
  IC50: 6 µM
HCT-15
  IC50: 2.3 µM
UACC-62
  IC50: 3.7 µM
Homo sapiens [10]
  IC50: 2.2 µM
K562
  IC50: 0.45 µM
NCI-H23
  IC50: 4.3 µM
HOP-18
  IC50: 4.3 µM
COLO 205
  IC50: 2.3 µM
Hs-578T
  IC50: 0.9 µM
UO-31
  IC50: 4.6 µM
HCT-116
  IC50: 2.3 µM
CCRF-CEM [3]
  IC50: 0.15 µM
RPMI-8226
  IC50: 0.45 µM
OVCAR-5
  IC50: 7.8 µM

## O=[N+]([O-])c1ccc([Se](=O)(=O)CCCl)cc1
L1210
  IC50: 0.9 µM
[1]
  half-life: 1.08 h
[2]
  k': 0.0104 min⁻¹
CCRF-CEM [3]
  IC50: 0.4 µM

## CS(=O)(=O)OCCC[Se](=O)(=O)c1ccccc1
L1210
  IC50: 1.2 µM
[1]
  half-life: 9.55 h
[2]
  k': 0.00121 min⁻¹
CCRF-CEM [3]
  IC50: 0.9 µM

## ClCC[Se]c1ccccc1
[1]
  half-life: 0.031 h

## O=[Se](O)c1ccccc1 [BENZENE SELENOIC ACID]
L1210
  IC50: 3 µM

## O=C(O)CCCc1ccc(N(CCCl)CCCl)cc1 [CHLORAMBUCIL]
[1]
  half-life: 7.75 h
[2]
  k': 0.00149 min⁻¹
